In ChEMBL document CHEMBL1138521, “Discovery of 4-(5-(4-chlorophenyl)-2-methyl-3-propionyl-1H-pyrrol-1-yl)benzenesulfonamide (A-867744) as a novel positive allosteric modulator of the alpha7 nicotinic acetylcholine receptor” (J Med Chem, 2009):
Active and inactive are the calls of the source. The rule behind the calls is not given here.

How the values were obtained:
[1] = biological target: T1, Neuronal acetylcholine receptor subunit alpha-7 (Homo sapiens, UniProt P36544); assay: Allosteric modulator activity at alpha7 nAChR in human IMR32 cells assessed as stimulation of agonist-induced intracellular calcium level by FLIPR assay; assay type: functional, cell-based, IMR-32
How it was run: (§1)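 IMR-32 human neuroblastoma cells (endogenous α7) on poly-D-lysine plates, loaded with calcium-4 no-wash dye in NMDG buffer (10 mM HEPES pH 7.4, 10 mM CaCl2) 1 h at 25 °C. Peak fluorescence over baseline, normalized to maximum; EC50 from 2–5 experiments in duplicate.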

[2] = biological target: T1, Neuronal acetylcholine receptor subunit alpha-7; assay: Allosteric modulator activity at alpha7 nAChR in human IMR32 cells assessed as stimulation of agonist-induced intracellular calcium level by FLIPR assay relative to 1-(5-chloro-2,4-dimethoxyphenyl)-3-(5-methylisoxazol-3-yl)urea; assay type: functional, cell-based; conditions: IMR-32; how it was run: as §1
[3] = Metabolic stability in rat liver microsomes assessed as compound remaining after 30 mins; assay type: ADME, Microsome; conditions: read-out: Stability
How it was run: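 Microsomes prewarmed 10 min at 37 °C; reaction started with compound (1 µM final) and NADPH (1 mM final) at 0.5 mg/mL protein, in triplicate. Sampled at 0, 10, 20 and 30 min; stopped with acetonitrile/methanol containing warfarin internal standard; centrifuged supernatant analysed by HPLC-MS.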

[4] = tested on: Oocyte; assay: Modulator activity at alpha7 nAChR in Xenopus laevis oocytes cells assessed as activation of electric currents at 0.1 nM to 10 uM at -60 mV by two-electrode voltage clamp technique; assay type: cell-based
How it was run: (§2)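 Xenopus oocytes, collagenase-defolliculated, injected with ~20–25 ng α7 nAChR cRNA, kept at 18 °C and used 2–7 days later. Two-electrode voltage clamp at −60 mV, room temperature, in Ba2+-OR2 with 0.5 µM atropine. Modulator applied ≥60 s before 1 s application of 100 µM ACh. Apparent peak current expressed as percent of 100 µM ACh response; sigmoidal variable-slope fit.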

[5] = tested on: Oocyte; assay: Modulator activity at alpha7 nAChR in Xenopus laevis oocytes cells assessed as enhancement of acetylcholine-evoked electric currents at -60 mV by two-electrode voltage clamp technique; assay type: cell-based; how it was run: as §2
[6] = tested on: Oocyte; assay: Modulator activity at alpha7 nAChR in Xenopus laevis oocytes cells assessed as decay of acetylcholine-evoked electric current response at -60 mV by two-electrode voltage clamp technique; assay type: cell-based; how it was run: as §2
[7] = biological target: Neuronal acetylcholine receptor subunit alpha-7 (Rattus norvegicus) (UniProt Q05941); assay: Modulator activity at alpha7 nAChR in rat neonatal cortical neurons assessed as enhancement of (R)-4-chloro-N-(quinuclidin-8-yl)benzamide-induced calcium flux response at 5 uM by FLIPR assay
How it was run: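 Primary neonatal rat cortical neurons cultured on poly-D-lysine plates (10000 cells/well), assayed 3 days after plating. Calcium-3 dye in HBSS with 20 mM HEPES. After 10 s baseline, modulator added for 3–5 min, then agonist. Peak fluorescence increase over baseline in RFU, normalized to maximal value.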

[8] = biological target: Neuronal acetylcholine receptor; alpha4/beta2 (Homo sapiens) (UniProt P17787+P43681); assay: Activity at human recombinant alpha4beta2 nAChR expressed in HEK293 cells assessed as potentiation of nicotine-evoked calcium transients up to 30 uM; assay type: cell-based
[9] = biological target: Neuronal acetylcholine receptor; alpha3/beta4 (Homo sapiens) (UniProt P30926+P32297); assay: Activity at human recombinant alpha3beta4 nAChR expressed in HEK293 cells assessed as potentiation of nicotine-evoked calcium transients up to 30 uM; assay type: cell-based
[10] = Half life in rat at 2 umol/kg, iv; assay type: ADME, organism-based; conditions: in vivo
[11] = Volume of distribution at steady state in rat at 2 umol/kg, iv; assay type: ADME, organism-based; conditions: in vivo, read-out: Vdss
[12] = Plasma clearance in rat at 2 umol/kg, iv; assay type: ADME, organism-based
[13] = Cmax in rat at 2 umol/kg, po; assay type: ADME, organism-based; set-up: dose 2 umol/kg, route oral; conditions: in vivo
[14] = Oral bioavailability in rat at 2 umol/kg; assay type: ADME, organism-based; conditions: in vivo
[15] = Half life in dog at 0.5 umol/kg, iv; assay type: ADME, organism-based, Canis lupus familiaris; conditions: in vivo
[16] = Volume of distribution at steady state in dog at 0.5 umol/kg, iv; assay type: ADME, organism-based, Canis lupus familiaris; conditions: in vivo, read-out: Vdss
[17] = Plasma clearance in dog at 0.5 umol/kg, iv; assay type: ADME, organism-based, Canis lupus familiaris
[18] = Cmax in dog at 1 umol/kg, po; assay type: ADME, organism-based, Canis lupus familiaris; set-up: dose 1 umol/kg, route oral; conditions: in vivo
[19] = Oral bioavailability in dog at 1 umol/kg; assay type: ADME, organism-based, Canis lupus familiaris; conditions: in vivo
[20] = Half life in monkey at 0.5 umol/kg, iv; assay type: ADME, organism-based, Macaca mulatta; conditions: rhesus monkey, in vivo
[21] = Volume of distribution at steady state in monkey at 0.5 umol/kg, iv; assay type: ADME, organism-based, Macaca mulatta; conditions: rhesus monkey, in vivo, read-out: Vdss
[22] = Plasma clearance in monkey at 0.5 umol/kg, iv; assay type: ADME, organism-based, Macaca mulatta; conditions: rhesus monkey
[23] = Cmax in monkey at 1 umol/kg, po; assay type: ADME, organism-based, Macaca mulatta; set-up: dose 1 umol/kg, route oral; conditions: rhesus monkey, in vivo
[24] = Oral bioavailability in monkey at 1 umol/kg; assay type: ADME, organism-based, Macaca mulatta; conditions: rhesus monkey, in vivo
[25] = tested on: Mus musculus; assay: Improvement in gating deficits in DBA/2 mouse model of sensory gating deficits assessed as reduction in ratio of response to test stimulus relative to preceding response to conditioning stimulus at 0.1 to 10 umol/kg, ip by paired auditory stimulus paradigm assay; assay type: functional, organism-based
How it was run: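 DBA/2 mice (16–20 g) implanted with hippocampal CA3 EEG electrodes under ketamine/xylazine/acepromazine, ≥4 days recovery. Dosed ip in 5% DMSO/5% Solutol in PBS immediately before recording; 120 paired 5 ms white-noise bursts 0.5 s apart over 30 min. N40 amplitude T:C ratio. Within-subjects random-order crossover with vehicle, ≥72 h apart; mean ± SEM, one-way ANOVA with Newman-Keuls test.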

[26] = tested on: Brain; assay: Drug level in brain of DBA/2 mouse model of sensory gating deficits at 0.1 umol/kg, ip; assay type: functional, tissue-based
How it was run: (§3)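 DBA/2 mice dosed ip at 0.1, 1.0 or 10.0 µmol/kg in vehicle of 5% DMSO and 5% Solutol in PBS; brain concentration reported in ng/g.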

[27] = tested on: Brain; assay: Drug level in brain of DBA/2 mouse model of sensory gating deficits at 1 umol/kg, ip; assay type: functional, tissue-based; how it was run: as §3
[28] = tested on: Brain; assay: Drug level in brain of DBA/2 mouse model of sensory gating deficits at 10 umol/kg, ip; assay type: functional, tissue-based; how it was run: as §3
[29] = tested on: Rattus norvegicus; assay: Plasma concentration Sprague-Dawley rat at 3 mg/kg; assay type: ADME, organism-based; set-up: dose 3 mg/kg; conditions: in vivo
How it was run: (§4)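 Anesthetized rat cardiovascular assay at 3, 10 and 30 mg/kg, with plasma concentrations measured alongside mean arterial pressure, heart rate, contractility and peripheral vascular resistance.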

[30] = tested on: Rattus norvegicus; assay: Plasma concentration Sprague-Dawley rat at 10 mg/kg; assay type: ADME, organism-based; set-up: dose 10 mg/kg; conditions: in vivo; how it was run: as §4
[31] = tested on: Rattus norvegicus; assay: Plasma concentration Sprague-Dawley rat at 30 mg/kg; assay type: ADME, organism-based; set-up: dose 30 mg/kg; conditions: in vivo; how it was run: as §4

T1 sequence (P36544 whole entry): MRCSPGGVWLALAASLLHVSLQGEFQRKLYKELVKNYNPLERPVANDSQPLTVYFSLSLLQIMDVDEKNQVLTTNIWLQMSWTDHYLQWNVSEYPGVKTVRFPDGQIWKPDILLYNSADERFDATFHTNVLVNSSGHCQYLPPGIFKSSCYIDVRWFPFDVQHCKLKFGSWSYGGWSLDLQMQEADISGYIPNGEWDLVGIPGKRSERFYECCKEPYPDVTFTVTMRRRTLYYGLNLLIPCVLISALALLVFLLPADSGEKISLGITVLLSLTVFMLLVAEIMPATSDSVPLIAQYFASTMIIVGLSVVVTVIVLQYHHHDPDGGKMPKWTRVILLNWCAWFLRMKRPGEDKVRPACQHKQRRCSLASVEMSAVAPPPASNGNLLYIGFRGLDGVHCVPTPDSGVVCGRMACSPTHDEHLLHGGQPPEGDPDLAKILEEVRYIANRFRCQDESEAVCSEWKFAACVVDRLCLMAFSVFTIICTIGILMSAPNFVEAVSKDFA
Sequence of Neuronal acetylcholine receptor subunit alpha-7 (Rattus norvegicus) (Q05941 whole entry): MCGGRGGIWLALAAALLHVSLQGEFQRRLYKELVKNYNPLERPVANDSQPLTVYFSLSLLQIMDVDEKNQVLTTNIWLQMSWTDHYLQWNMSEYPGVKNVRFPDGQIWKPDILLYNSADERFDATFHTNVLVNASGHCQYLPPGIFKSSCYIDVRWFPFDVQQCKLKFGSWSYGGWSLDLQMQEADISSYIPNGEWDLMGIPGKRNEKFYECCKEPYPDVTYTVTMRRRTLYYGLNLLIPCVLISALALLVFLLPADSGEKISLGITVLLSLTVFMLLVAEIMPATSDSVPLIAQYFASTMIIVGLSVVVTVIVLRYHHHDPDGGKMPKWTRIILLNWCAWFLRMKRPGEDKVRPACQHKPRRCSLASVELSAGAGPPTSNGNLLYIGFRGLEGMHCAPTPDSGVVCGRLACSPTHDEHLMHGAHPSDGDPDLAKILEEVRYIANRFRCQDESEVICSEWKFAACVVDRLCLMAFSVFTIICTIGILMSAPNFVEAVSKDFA

CCCN(CCO)C(=O)c1cc(-c2ccc(Cl)cc2)n(-c2ccc(S(N)(=O)=O)cc2)c1C
EC50 [1]: 3.6 µM
Efficacy [2]: 11%
remaining at 0.5 h [3]: 58%

Cc1cc(C(=O)c2cc(-c3ccc(Cl)cc3)n(-c3ccc(S(N)(=O)=O)cc3)c2C)ccc1Cl
EC50 [1]: 4.88 µM
Efficacy [2]: 9%
remaining at 0.5 h [3]: 38%

CCOC(=O)c1cc(-c2ccc(Cl)cc2)n(-c2ccc(S(N)(=O)=O)cc2)c1C
remaining at 0.5 h [3]: 3%

Cc1c(C(=O)O)cc(-c2ccc(Cl)cc2)n1-c1ccc(S(N)(=O)=O)cc1
EC50 [1]: > 30 µM
Efficacy [2]: 8%

Cc1c(C(=O)N2CCCCC2)cc(-c2ccc(Cl)cc2)n1-c1ccc(S(N)(=O)=O)cc1
EC50 [1]: > 30 µM
Efficacy [2]: 11%

CC(=O)c1cc(-c2ccc(Cl)cc2)n(-c2ccc(S(N)(=O)=O)cc2)c1C
remaining at 0.5 h [3]: 64%

Cc1c(C(=O)N(C)C)cc(-c2ccc(Cl)cc2)n1-c1ccc(S(N)(=O)=O)cc1
EC50 [1]: > 30 µM
Efficacy [2]: 4%

Cc1c(C(=O)c2ccc(Cl)cc2)cc(-c2ccc(Cl)cc2)n1-c1ccc(S(N)(=O)=O)cc1
EC50 [1]: > 30 µM
Efficacy [2]: 5%

Cc1ccc(C(=O)c2cc(-c3ccc(Cl)cc3)n(-c3ccc(S(N)(=O)=O)cc3)c2C)cc1
EC50 [1]: > 30 µM
Efficacy [2]: 7%

CCN(C)C(=O)c1cc(-c2ccc(Cl)cc2)n(-c2ccc(S(N)(=O)=O)cc2)c1C
EC50 [1]: > 30 µM
Efficacy [2]: 3%

CCC(=O)c1cc(-c2ccc(Cl)cc2)n(-c2ccc(S(N)(=O)=O)cc2)c1C
remaining at 0.5 h [3]: 96%
Activity [4]: inactive
Activity [5]: Dose-dependent effect
Activity [6]: Active
Activity [7]: Active
Activity [8]: inactive
Activity [9]: inactive
half-life [10]: 102 min
Vd [11]: 4.6 L/kg
clearance [12]: 35 mL/min/kg
Cmax [13]: 41 ng/mL
bioavailability [14]: 83%
half-life [15]: 78 min
Vd [16]: 1.7 L/kg
clearance [17]: 18.3 mL/min/kg
Cmax [18]: 87 ng/mL
bioavailability [19]: 55%
half-life [20]: 60 min
Vd [21]: 2.8 L/kg
clearance [22]: 41.7 mL/min/kg
Cmax [23]: 17 ng/mL
bioavailability [24]: 68%
Activity [25]: Active
Drug uptake [26]: 2 ng/g
Drug uptake [27]: 15 ng/g
Drug uptake [28]: 140 ng/g
Cp [29]: 1 µg/mL
Cp [30]: 5 µg/mL
Cp [31]: 12.4 µg/mL

COc1ccc(F)cc1C(=O)c1cc(-c2ccc(Cl)cc2)n(-c2ccc(S(N)(=O)=O)cc2)c1C
EC50 [1]: 10.5 µM
Efficacy [2]: 26%
remaining at 0.5 h [3]: 45%

Cc1c(C(=O)C2CC2)cc(-c2ccc(Cl)cc2)n1-c1ccc(S(N)(=O)=O)cc1
EC50 [1]: 4.9 µM
Efficacy [2]: 25%
remaining at 0.5 h [3]: 92%

Cc1c(C(=O)N2CCCC2)cc(-c2ccc(Cl)cc2)n1-c1ccc(S(N)(=O)=O)cc1
EC50 [1]: 9.4 µM
Efficacy [2]: 57%
remaining at 0.5 h [3]: 31%

Cc1c(C(=O)N(C)C(C)C)cc(-c2ccc(Cl)cc2)n1-c1ccc(S(N)(=O)=O)cc1
EC50 [1]: > 30 µM
Efficacy [2]: 8%

Cc1c(C(=O)N2CCOCC2)cc(-c2ccc(Cl)cc2)n1-c1ccc(S(N)(=O)=O)cc1
EC50 [1]: > 30 µM
Efficacy [2]: 5%

CCOC(=O)c1cc(-c2ccc(Br)cc2)n(-c2ccc(S(N)(=O)=O)cc2)c1C
EC50 [1]: 2.6 µM
Efficacy [2]: 20%
remaining at 0.5 h [3]: 2%

Cc1c(C(=O)CC(C)C)cc(-c2ccc(Cl)cc2)n1-c1ccc(S(N)(=O)=O)cc1
EC50 [1]: 3.9 µM
Efficacy [2]: 74%
remaining at 0.5 h [3]: 44%
